Results taken from ChEMBL document CHEMBL3992515, “Design, synthesis, and evaluation of a novel series of macrocyclic inhibitors of norovirus 3CL protease” (Eur J Med Chem, 2017).

System: not listed separately
Assay: Inhibition of Norovirus 3CLpro using Edans-DFHLQ/GP-Dabcyl as substrate preincubated for 30 mins followed by substrate addition measured after 1 hr by FRET assay
Conditions: not given
In short: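 Protease and serial compound dilutions up to 100 μM (or DMSO) held in 20 mM HEPES pH 8, 200 mM NaCl, 0.4 mM EDTA, 60% glycerol, 6 mM DTT at 37°C for 30 min, then substrate added. Fluorescence (ex 360/em 460 nm) read 1 h later, background subtracted (no-protease well). IC50 from variable-slope curve fit; average of at least two determinations.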

| SMILES | IC50 [µM] |
| --- | --- |
| C[C@@H]1NC(=O)OC(c2cccc(Cl)c2)CCCCCNC(=O)CC[C@@H](C=O)NC1=O (some centres undefined) | > 100 |
| CC(C)C[C@@H]1NC(=O)OC(c2cccc(Cl)c2)CCCCCNC(=O)CC[C@@H](C(O)S(=O)(=O)O)NC1=O (some centres undefined) | 1.1 |
| O=C1CC[C@@H](C(O)S(=O)(=O)O)NC(=O)C2(CCCCC2)NC(=O)OC(c2cccc(Cl)c2)CCCCCCN1 (some centres undefined) | > 100 |
| CC(C)C[C@@H]1NC(=O)OC(CCCc2ccccc2)CCCCCNC(=O)CC[C@@H](C(O)S(=O)(=O)O)NC1=O (some centres undefined) | 6.8 |
| O=C1CC[C@@H](C(O)S(=O)(=O)O)NC(=O)C2(CCCCC2)NC(=O)OC(c2cccc(Cl)c2)CCCCCN1 (some centres undefined) | > 100 |
| CC(C)C[C@@H]1NC(=O)OC(CCCc2ccccc2)CCCCCNC(=O)CC[C@@H](C=O)NC1=O (some centres undefined) | 4.2 |
| O=C[C@@H]1CCC(=O)NC/C=C/CCC(c2cccc(Cl)c2)OC(=O)N[C@@H](CC2CCCCC2)C(=O)N1 (some centres undefined) | 1.3 |
| C[C@@H]1NC(=O)OC(c2cccc(Cl)c2)CCCCCCNC(=O)CC[C@@H](C=O)NC1=O (some centres undefined) | 62.3 |
| CC(C)C[C@@H]1NC(=O)OC(c2ccccc2)CCCCCNC(=O)CC[C@@H](C=O)NC1=O (some centres undefined) | 1.3 |
| CCCCCC1CCCCCNC(=O)CC[C@@H](C=O)NC(=O)[C@H](CC(C)C)NC(=O)O1 (some centres undefined) | 3.2 |
| CC(C)C[C@@H]1NC(=O)OC(c2cccc(Cl)c2)CCCCCCNC(=O)CC[C@@H](C=O)NC1=O (some centres undefined) | 6.3 |

System: Norovirus
Assay: Antiviral activity against Norovirus replicon infected in human HG23 cells assessed as inhibition of viral RNA replication after 48 hrs by qRT-PCR method
Type: functional, cell-based
Conditions: Norovirus, HG23, 48 h
In short: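 HG23 cells (NV replicon-harboring hepatoma), confluent and semi-confluent, given medium with DMSO (<0.1%) or compound up to 20 μM for 48 h. Total RNA extracted and viral genome quantified by real-time qRT-PCR. EC50 fitted from dose-response; average of at least two determinations.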

| SMILES | EC50 [µM] |
| --- | --- |
| C[C@@H]1NC(=O)OC(c2cccc(Cl)c2)CCCCCNC(=O)CC[C@@H](C=O)NC1=O (some centres undefined) | > 20 |
| CC(C)C[C@@H]1NC(=O)OC(c2cccc(Cl)c2)CCCCCNC(=O)CC[C@@H](C(O)S(=O)(=O)O)NC1=O (some centres undefined) | 1.6 |
| O=C1CC[C@@H](C(O)S(=O)(=O)O)NC(=O)C2(CCCCC2)NC(=O)OC(c2cccc(Cl)c2)CCCCCCN1 (some centres undefined) | > 20 |
| CC(C)C[C@@H]1NC(=O)OC(CCCc2ccccc2)CCCCCNC(=O)CC[C@@H](C(O)S(=O)(=O)O)NC1=O (some centres undefined) | 4.6 |
| O=C1CC[C@@H](C(O)S(=O)(=O)O)NC(=O)C2(CCCCC2)NC(=O)OC(c2cccc(Cl)c2)CCCCCN1 (some centres undefined) | > 20 |
| CC(C)C[C@@H]1NC(=O)OC(CCCc2ccccc2)CCCCCNC(=O)CC[C@@H](C=O)NC1=O (some centres undefined) | 7.5 |
| O=C[C@@H]1CCC(=O)NC/C=C/CCC(c2cccc(Cl)c2)OC(=O)N[C@@H](CC2CCCCC2)C(=O)N1 (some centres undefined) | 1.5 |
| C[C@@H]1NC(=O)OC(c2cccc(Cl)c2)CCCCCCNC(=O)CC[C@@H](C=O)NC1=O (some centres undefined) | 9.5 |
| CC(C)C[C@@H]1NC(=O)OC(c2ccccc2)CCCCCNC(=O)CC[C@@H](C=O)NC1=O (some centres undefined) | 7.7 |
| CCCCCC1CCCCCNC(=O)CC[C@@H](C=O)NC(=O)[C@H](CC(C)C)NC(=O)O1 (some centres undefined) | 3.1 |
| CC(C)C[C@@H]1NC(=O)OC(c2cccc(Cl)c2)CCCCCCNC(=O)CC[C@@H](C=O)NC1=O (some centres undefined) | 5.4 |

System: not listed separately
Assay: Cytotoxicity against human HG23 cells after 48 hrs by crystal violet staining-based assay
Type: cell-based
Conditions: HG23 cells, read-out: TC50
In short: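 Confluent NV replicon-bearing hepatoma HG23 cells exposed to compound at 1 to 100 μM for 48 h. Cytotoxicity read by CytoTox 96 nonradioactive assay and crystal violet staining; CC50 taken as concentration giving 50% cell death, averaged over at least two determinations.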

| SMILES | CC50 at 48 h [µM] |
| --- | --- |
| C[C@@H]1NC(=O)OC(c2cccc(Cl)c2)CCCCCNC(=O)CC[C@@H](C=O)NC1=O (some centres undefined) | > 100 |
| CC(C)C[C@@H]1NC(=O)OC(c2cccc(Cl)c2)CCCCCNC(=O)CC[C@@H](C(O)S(=O)(=O)O)NC1=O (some centres undefined) | > 100 |
| O=C1CC[C@@H](C(O)S(=O)(=O)O)NC(=O)C2(CCCCC2)NC(=O)OC(c2cccc(Cl)c2)CCCCCCN1 (some centres undefined) | 46.6 |
| CC(C)C[C@@H]1NC(=O)OC(CCCc2ccccc2)CCCCCNC(=O)CC[C@@H](C(O)S(=O)(=O)O)NC1=O (some centres undefined) | 69.2 |
| O=C1CC[C@@H](C(O)S(=O)(=O)O)NC(=O)C2(CCCCC2)NC(=O)OC(c2cccc(Cl)c2)CCCCCN1 (some centres undefined) | 48.5 |
| CC(C)C[C@@H]1NC(=O)OC(CCCc2ccccc2)CCCCCNC(=O)CC[C@@H](C=O)NC1=O (some centres undefined) | 71.5 |
| O=C[C@@H]1CCC(=O)NC/C=C/CCC(c2cccc(Cl)c2)OC(=O)N[C@@H](CC2CCCCC2)C(=O)N1 (some centres undefined) | 42.3 |
| C[C@@H]1NC(=O)OC(c2cccc(Cl)c2)CCCCCCNC(=O)CC[C@@H](C=O)NC1=O (some centres undefined) | > 100 |
| CC(C)C[C@@H]1NC(=O)OC(c2ccccc2)CCCCCNC(=O)CC[C@@H](C=O)NC1=O (some centres undefined) | > 100 |
| CCCCCC1CCCCCNC(=O)CC[C@@H](C=O)NC(=O)[C@H](CC(C)C)NC(=O)O1 (some centres undefined) | 72.7 |
| CC(C)C[C@@H]1NC(=O)OC(c2cccc(Cl)c2)CCCCCCNC(=O)CC[C@@H](C=O)NC1=O (some centres undefined) | 67.4 |

System: Murine norovirus
Assay: Antiviral activity against MNV replicon infected in mouse RAW264.7 cells assessed as inhibition of viral RNA replication after 24 hrs
Conditions: RAW264.7, 24 h

| SMILES | EC50 [µM] |
| --- | --- |
| C[C@@H]1NC(=O)OC(c2cccc(Cl)c2)CCCCCNC(=O)CC[C@@H](C=O)NC1=O (some centres undefined) | > 20 |
| CC(C)C[C@@H]1NC(=O)OC(c2cccc(Cl)c2)CCCCCNC(=O)CC[C@@H](C(O)S(=O)(=O)O)NC1=O (some centres undefined) | 15.1 |
| O=C1CC[C@@H](C(O)S(=O)(=O)O)NC(=O)C2(CCCCC2)NC(=O)OC(c2cccc(Cl)c2)CCCCCCN1 (some centres undefined) | > 20 |
| CC(C)C[C@@H]1NC(=O)OC(CCCc2ccccc2)CCCCCNC(=O)CC[C@@H](C(O)S(=O)(=O)O)NC1=O (some centres undefined) | > 20 |
| O=C1CC[C@@H](C(O)S(=O)(=O)O)NC(=O)C2(CCCCC2)NC(=O)OC(c2cccc(Cl)c2)CCCCCN1 (some centres undefined) | > 20 |
| CC(C)C[C@@H]1NC(=O)OC(CCCc2ccccc2)CCCCCNC(=O)CC[C@@H](C=O)NC1=O (some centres undefined) | > 20 |
| O=C[C@@H]1CCC(=O)NC/C=C/CCC(c2cccc(Cl)c2)OC(=O)N[C@@H](CC2CCCCC2)C(=O)N1 (some centres undefined) | 3.1 |
| C[C@@H]1NC(=O)OC(c2cccc(Cl)c2)CCCCCCNC(=O)CC[C@@H](C=O)NC1=O (some centres undefined) | > 20 |
| CC(C)C[C@@H]1NC(=O)OC(c2ccccc2)CCCCCNC(=O)CC[C@@H](C=O)NC1=O (some centres undefined) | > 20 |
| CCCCCC1CCCCCNC(=O)CC[C@@H](C=O)NC(=O)[C@H](CC(C)C)NC(=O)O1 (some centres undefined) | 12.1 |
| CC(C)C[C@@H]1NC(=O)OC(c2cccc(Cl)c2)CCCCCCNC(=O)CC[C@@H](C=O)NC1=O (some centres undefined) | > 20 |
